The species entered for series [1] is Homo sapiens. The series is described as follows: Inhibition of PDE4 in human U937 cells assessed as [3H]cAMP hydrolysis at 1 uM relative to control. Type of series: cell-based.
Series [2] addresses Receptor-interacting serine/threonine-protein kinase 2 (Homo sapiens) (UniProt O43353). In words: Inhibition of RIPK2 (unknown origin) at 10 uM relative to control.
Series [3] is filed under the species Homo sapiens. In words: Inhibition of cyclinH/MAT1 (unknown origin) at 10 uM relative to control.
The species entered for series [4] is Homo sapiens. In words: Inhibition of p70S6K (unknown origin) at 10 uM relative to control.
Series [5] can be described thus: Drug metabolism in cynomolgus monkey liver microsomes assessed as 4-(4-(4-fluorophenyl)-1-methyl-2-(methylsulfonyl)-1H-imidazol-5-yl)pyridin-2-amine formation at 10 to 100 uM. Type of series: ADME, Macaca fascicularis, microsome. Put shortly:
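Test compound incubated at 10, 30 and 100 μM with liver microsomes from rat, Cynomolgus monkey or human, and metabolites monitored.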

The subject of series [6] is Rattus norvegicus. The series is described as follows: In vivo inhibition of P38 MAPKalpha in Lewis rat assessed as decrease in LPS-stimulated TNFalpha level in serum at 10 mg/kg, po pretreated for 5 hrs followed by LPS addition measured after 1.5 hrs post dose. The class given is functional, organism-based. Put shortly: (§1)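 Lewis rats, n = 8/group: females dosed orally at 10 mg/kg at −1, −3 or −5 h relative to LPS challenge, plus one male group dosed at −1 h. Male and female vehicle controls were given at −1 h. Serum TNFα was measured after LPS and compared with vehicle.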

Series [7] deals with Rattus norvegicus. In words: In vivo inhibition of P38 MAPKalpha in Lewis rat assessed as decrease in LPS-stimulated TNFalpha level in serum at 10 mg/kg, po pretreated for 1 hr followed by LPS addition measured after 1.5 hrs post dose relative to control. The class given is functional. Put shortly: as §1
Series [8] deals with Rattus norvegicus. The series is described as follows: Antiarthritic activity in Lewis rat assessed as decrease in collagen-induced arthritic score at 25 mg/kg, po bid administered for 10 days. Type of series: functional, organism-based. Put shortly: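 Collagen-induced arthritis in male Lewis rats (5–6 per group). Groups received vehicle, dexamethasone 1 mg/kg, test item 50 mg/kg once daily, or 25 mg/kg twice daily for 10 days. Body weight, arthritic score and paw volume were monitored, and serum COMP was measured at the end.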

Another series has as its system Mus musculus. In words: Antiarthritic activity in human TNF transgenic mouse model assessed as reduction in synovitis at 20 to 50 mg/kg/day, po for 10 weeks. Type of series: functional, organism-based. Put shortly:
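Heterozygous human TNF transgenic mice (8 per group) were dosed orally for ten weeks with 20 or 50 mg/kg/day as a methylcellulose suspension, alongside vehicle and infliximab i.p. controls. Joint swelling and grip strength were scored weekly, and hind paws were examined histologically at the end.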

Series [9] in a line: AUC (0 to infinity) in mongrel dog at 30 mg/kg, po by LC-MS/MS analysis. The class given is ADME, organism-based, Canis lupus familiaris. Also on record: dose 30 mg/kg, time infinity, route oral. The following applies: in vivo. Put shortly: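 Two mongrel dogs received a single oral dose of 30 mg/kg. Blood was sampled from 0.25 to 24 h and plasma parent concentrations were determined.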

The nature of series [10]: Tmax in Beagle dog at 40 mg/kg, po by LC-MS/MS analysis. The note with it: in vivo. The class given is ADME, organism-based, Canis lupus familiaris.
Series [11] can be described thus: AUC (0 to infinity) in Beagle dog at 40 mg/kg, po by LC-MS/MS analysis. The class given is ADME, organism-based, Canis lupus familiaris. Also on record: dose 40 mg/kg, time infinity, route oral. The note with it: in vivo. Put shortly:
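Toxicokinetics from a maximum-tolerated-dose study in four Beagle dogs given 40 mg/kg orally. Plasma levels of both parent and its predominant metabolite were monitored.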

Series [12] is described as follows: Cmax in female Sprague-Dawley rat at 30 mg/kg, po by LC-MS/MS analysis. Type of series: ADME, organism-based. Details: dose 30 mg/kg, route oral. The note with it: in vivo.
Series [13] is described as follows: AUC (0 to t) in female Sprague-Dawley rat at 30 mg/kg, po by LC-MS/MS analysis. The following applies: in vivo. The class given is ADME, organism-based. Put shortly:
(§2)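 Rats of each sex received a single oral dose of 30 mg/kg. Plasma concentration–time profiles of parent were determined separately for females and males.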

Series [14] can be described thus: AUC (0 to infinity) in female Sprague-Dawley rat at 30 mg/kg, po by LC-MS/MS analysis. Type of series: ADME, organism-based. Also on record: dose 30 mg/kg, time infinity, route oral. The note with it: in vivo. Put shortly: as §2
A short description of series [15]: AUC (0 to t) in male Sprague-Dawley rat at 30 mg/kg, po by LC-MS/MS analysis. Type of series: ADME, organism-based. The note with it: in vivo. Put shortly: as §2
For series [16], the system named is Cynomolgus monkey. In words: Toxicity in cynomolgus monkey assessed as decrease in QT at 6 to 20 mg/kg, po. The following applies: in vivo. The class given is organism-based, Macaca fascicularis.
Series [17] deals with Cynomolgus monkey. The series is described as follows: Toxicity in cynomolgus monkey assessed as effect on mean blood preasure at 6 to 20 mg/kg, po. The class given is organism-based, Macaca fascicularis. The note with it: in vivo.
A further series concerns Escherichia coli. In words: Genotoxicity in Escherichia coli in absence of S9 fraction by Ames test. The class given is toxicity. Put shortly: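 Bacterial reverse mutation (Ames) test in S. typhimurium and E. coli strains, run with and without S9 mix.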
On the technique in general: The Ames test detects mutagens through reverse mutation in bacteria.

Series [18] concerns Homo sapiens. The series is described as follows: Toxicity in human assessed as change in body weight at 50 mg, po administered as single dose. The class given is organism-based. The note with it: in vivo.
Series [19] deals with Homo sapiens. The series is described as follows: Toxicity in human assessed as effect on blood pressure at 50 mg, po administered as single dose. The class given is organism-based. The note with it: in vivo.
The test system of series [20] is Homo sapiens. The series is described as follows: Toxicity in human assessed as effect on heart rate at 50 mg, po administered as single dose. Type of series: organism-based. The note with it: in vivo.
In series [21] the test system is Homo sapiens. In words: In vivo inhibition of p38 MAPKalpha in human whole blood assessed as decrease in LPS-stimulated TNFalpha level at 10 to 30 mg treated for 36 hrs followed by LPS stimulation. The class given is functional, organism-based. Put shortly: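 Ex vivo read-out in healthy volunteers after a single oral dose (10, 20 or 30 mg; placebo-controlled, single-blind, randomized). Blood drawn pre-dose and at 1, 2, 4, 9, 24 and 36 h post-dose was stimulated with LPS. TNFα release is expressed relative to the LPS-stimulated pre-dose sample of the same subject.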

The nature of series [22]: AUC (infinity) in human at 20 mg, po administered as single dose. The note with it: in vivo. Also on record: dose 20 mg, time infinity, route oral. Type of series: ADME, organism-based. Put shortly:
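Placebo-controlled, single-blind, randomized, consecutive-dosing study in healthy subjects given single oral doses, with 10 mg also given fasting and fed in a crossover. Plasma parent and active metabolite were measured predose and from 0.25 to 36 h post dose. PK parameters were derived from individual concentration–time profiles and reported as means.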

For series [23], the target named is T1, Mitogen-activated protein kinase 14 (Homo sapiens, UniProt Q16539). In words: Inhibition of MKK6-mediated p38alpha MAPK (unknown origin) phosphorylation up to 10 uM.
Series [24] in a line: Drug metabolism in human primary hepatocytes assessed as CBS-3728 formation at 10 to 100 uM. The class given is ADME, cell-based, Hepatocyte.
Series [25] in a line: Drug metabolism in human primary hepatocytes assessed as CBS-3846 formation at 10 to 100 uM. Type of series: ADME, cell-based, Hepatocyte.
The target of series [26] is Mitogen-activated protein kinase 8 (Homo sapiens) (UniProt P45983). The series is described as follows: Inhibition of JNK1alpha1 (unknown origin) at 10 uM.
In series [27] the target is Mitogen-activated protein kinase 1 (Homo sapiens) (UniProt P28482). In words: Inhibition of MAPK1 (unknown origin) at 10 uM.
In series [28] the target is T1, Mitogen-activated protein kinase 14. In words: Inhibition of p38MAPK alpha (unknown origin) at 10 uM relative to control.
In series [29] the target is Mitogen-activated protein kinase 11 (Homo sapiens) (UniProt Q15759). In words: Inhibition of p38MAPK beta (unknown origin) at 10 uM relative to control.
The subject of another series is Canis familiaris. The series is described as follows: Tmax in Beagle dog assessed as 4-(4-(4-fluorophenyl)-1-methyl-2-(methylsulfinyl)-1H-imidazol-5-yl)pyridin-2-amine level at 40 mg/kg, po by LC-MS/MS analysis. The class given is ADME, organism-based, Canis lupus familiaris. The note with it: in vivo.

Experimental findings from ChEMBL document CHEMBL4028848, “Discovery of N-{4-[5-(4-Fluorophenyl)-3-methyl-2-methylsulfanyl-3H-imidazol-4-yl]-pyridin-2-yl}-acetamide (CBS-3595), a Dual p38α MAPK/PDE-4 Inhibitor with Activity against TNFα-Related Diseases” (J Med Chem, 2017) are described below.

The structures appear in SMILES notation. Activity calls are given as the source filed them. The rule behind the calls is not given here.

T1 sequence (Q16539 whole entry): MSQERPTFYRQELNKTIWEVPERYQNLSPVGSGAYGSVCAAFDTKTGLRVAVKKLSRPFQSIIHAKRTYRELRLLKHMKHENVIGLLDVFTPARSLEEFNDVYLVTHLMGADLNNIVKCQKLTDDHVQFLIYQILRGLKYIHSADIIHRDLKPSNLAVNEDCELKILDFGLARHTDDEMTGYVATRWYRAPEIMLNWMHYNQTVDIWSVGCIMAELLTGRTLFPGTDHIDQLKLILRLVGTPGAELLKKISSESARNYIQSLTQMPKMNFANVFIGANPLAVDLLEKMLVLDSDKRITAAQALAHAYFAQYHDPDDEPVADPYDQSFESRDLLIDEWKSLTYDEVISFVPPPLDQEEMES
Mitogen-activated protein kinase 1 (Homo sapiens), sequence (P28482 whole entry): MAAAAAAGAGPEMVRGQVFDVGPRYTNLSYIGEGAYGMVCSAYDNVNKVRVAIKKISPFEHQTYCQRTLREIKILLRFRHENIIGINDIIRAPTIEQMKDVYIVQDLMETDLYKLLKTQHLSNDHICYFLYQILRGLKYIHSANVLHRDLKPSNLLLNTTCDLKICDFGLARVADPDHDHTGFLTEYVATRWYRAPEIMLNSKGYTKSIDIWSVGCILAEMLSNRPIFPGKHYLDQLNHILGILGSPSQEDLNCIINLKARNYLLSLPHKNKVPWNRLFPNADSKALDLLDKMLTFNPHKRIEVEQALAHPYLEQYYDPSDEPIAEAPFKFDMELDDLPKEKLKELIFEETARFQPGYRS
Mitogen-activated protein kinase 11 (Homo sapiens), sequence (Q15759 whole entry): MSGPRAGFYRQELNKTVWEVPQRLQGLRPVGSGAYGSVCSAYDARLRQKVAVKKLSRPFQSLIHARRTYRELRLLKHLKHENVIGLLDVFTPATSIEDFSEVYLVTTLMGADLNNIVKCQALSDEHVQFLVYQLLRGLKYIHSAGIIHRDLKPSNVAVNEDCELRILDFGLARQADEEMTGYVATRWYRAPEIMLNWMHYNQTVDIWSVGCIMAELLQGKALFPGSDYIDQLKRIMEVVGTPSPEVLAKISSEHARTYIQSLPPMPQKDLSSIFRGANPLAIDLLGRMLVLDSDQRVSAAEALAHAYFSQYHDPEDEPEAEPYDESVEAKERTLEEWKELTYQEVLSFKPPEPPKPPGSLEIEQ
Mitogen-activated protein kinase 8 (Homo sapiens), sequence (P45983 whole entry): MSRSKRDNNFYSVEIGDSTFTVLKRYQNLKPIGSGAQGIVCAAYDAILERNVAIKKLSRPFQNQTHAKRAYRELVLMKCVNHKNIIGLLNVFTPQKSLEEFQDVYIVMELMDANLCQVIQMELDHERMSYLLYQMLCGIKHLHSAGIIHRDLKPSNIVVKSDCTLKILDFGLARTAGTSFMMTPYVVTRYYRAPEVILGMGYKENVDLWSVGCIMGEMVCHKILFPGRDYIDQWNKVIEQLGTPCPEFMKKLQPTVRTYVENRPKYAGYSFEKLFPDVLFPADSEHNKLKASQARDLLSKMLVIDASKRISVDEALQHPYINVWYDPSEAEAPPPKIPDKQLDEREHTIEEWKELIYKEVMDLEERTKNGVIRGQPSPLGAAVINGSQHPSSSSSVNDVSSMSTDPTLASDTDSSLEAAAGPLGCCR
Receptor-interacting serine/threonine-protein kinase 2 (Homo sapiens), sequence (O43353 whole entry): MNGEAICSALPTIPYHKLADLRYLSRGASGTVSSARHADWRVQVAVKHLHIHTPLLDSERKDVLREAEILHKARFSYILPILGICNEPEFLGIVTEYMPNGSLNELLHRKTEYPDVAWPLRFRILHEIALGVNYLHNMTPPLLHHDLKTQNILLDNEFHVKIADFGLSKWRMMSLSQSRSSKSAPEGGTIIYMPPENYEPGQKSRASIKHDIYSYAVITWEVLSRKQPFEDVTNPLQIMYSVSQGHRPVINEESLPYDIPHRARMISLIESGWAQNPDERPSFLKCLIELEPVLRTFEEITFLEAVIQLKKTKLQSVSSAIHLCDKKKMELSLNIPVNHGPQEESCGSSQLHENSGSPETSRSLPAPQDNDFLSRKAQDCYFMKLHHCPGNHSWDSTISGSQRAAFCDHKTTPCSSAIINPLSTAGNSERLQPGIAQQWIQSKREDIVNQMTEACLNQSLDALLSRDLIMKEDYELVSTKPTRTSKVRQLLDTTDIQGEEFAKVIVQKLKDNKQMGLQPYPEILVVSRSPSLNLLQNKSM

Turning to `CC(=O)Nc1cc(-c2c(-c3ccc(F)cc3)nc([S+](C)[O-])n2C)ccn1` (configuration not stated), the inhibition in the series filed under Homo sapiens [1] was determined as 73%; in series [2] it was 33%; in the series filed under Homo sapiens [3], 54%; in the series listed under Homo sapiens [4], 32%. Besides, the Drug metabolism entry in series [5], in series [24] and in series [25] was “Metabolite_Detected” in each case. The inhibition result in the series on Rattus norvegicus [6] and with Homo sapiens [21] was “Active” throughout. Besides, the inhibition in vivo at 10 mg/kg with Rattus norvegicus [7] was 76%. Also, the result with Rattus norvegicus [8] and in the series on Mus musculus was Active. The AUC(0-inf) in series [9] stood at 96.8 µM·h; in [11] it was 120 µM·h; in series [14], 40.9 µM·h; in series [22], 2.24 µM·h. In addition, the time to peak (Tmax) in [10] was 1.5 h. In [12], this molecule showed a maximum concentration (Cmax) of 4.8 µM. The AUC(0-t) in [13] is 40.9 µM·h; in series [15] it was 29.8 µM·h. For the same molecule, the Activity result in the series on Cynomolgus monkey [16] is on record as “Toxic”; with Cynomolgus monkey [17] it was “Non-Toxic”; with Escherichia coli, “Non-Toxic”; in the series with Homo sapiens [18] it was “Non-Toxic”; in the series with Homo sapiens [19], “Non-Toxic”; with Homo sapiens [20], “Non-Toxic”. Moreover, in series [23], the inhibition result was “inactive”.
Consider `Cn1c([S+](C)[O-])nc(-c2ccc(F)cc2)c1-c1ccnc(N)c1` (configuration not stated), for which the inhibition result in series [26], in [27], in series [28] and in [29] was “inactive” in each case. The Tmax in the series with Canis familiaris is 4 h.

What is called inhibition is the relative decrease from the control value, in per cent. Usually inhibition in vivo stands for the share of the control response that was lost under treatment. The AUC(0-inf) is total exposure, with the tail of the curve extrapolated. What is called Tmax is the time from dosing to the highest level. Usually Cmax stands for the highest concentration seen after dosing. In general, AUC(0-t) refers to the area under the concentration-time curve up to a stated or last time point.
